We go through eleven compounds from PMC6067823 (Organic & biomolecular chemistry, 2018).

One assay has as its system rat OR-I7. The note with it: cited from earlier work; for Function at rodent OR-I7 (agonist or antagonist), in words: rat OR-I7, earlier study; for IC50: read-out: IC50 (antagonist, estimated).
In another assay the test system is rat ORs. Conditions: cited from earlier work.
The target of assay [1] is T1, mouse OR-I7 (Mus musculus, UniProt Q9QWU6).
T1 sequence (Q9QWU6 1-327): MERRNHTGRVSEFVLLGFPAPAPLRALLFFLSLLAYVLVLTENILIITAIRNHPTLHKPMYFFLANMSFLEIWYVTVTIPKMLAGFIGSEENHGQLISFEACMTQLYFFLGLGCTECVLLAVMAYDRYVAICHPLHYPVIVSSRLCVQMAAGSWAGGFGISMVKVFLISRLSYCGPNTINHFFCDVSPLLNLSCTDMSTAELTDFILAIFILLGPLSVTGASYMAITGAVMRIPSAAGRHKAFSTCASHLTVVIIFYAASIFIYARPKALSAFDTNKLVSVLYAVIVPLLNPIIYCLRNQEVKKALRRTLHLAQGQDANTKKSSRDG
The assay is described as follows: Hana3A GloSensor cAMP assay, inhibition of response to co-applied 5 µM octanal. It is filed as cell-based. The note with it: for Relative antagonist potency within the series, in words: side-by-side comparison, Figs. 3 and 4. (In general: cAMP levels reflect the balance of adenylyl cyclase and phosphodiesterase activity.)

For assay [2], the target named is T1, mouse OR-I7. Put plainly: Hana3A GloSensor cAMP assay, compounds applied alone. The note with it: compound applied alone to Hana3A cells expressing mouse OR-I7. The assay is classed as cell-based. An outline of the steps: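 Hana3A cells were co-transfected with Rho-tagged mouse OR-I7 (80 ng/well), RTP1S, M3-R and pGloSensor-22F (10 ng/well each). At 18–24 h they were loaded with 2% GloSensor reagent for 2 h. Test compound was applied alone over a concentration range, and luminescence was read every 90 s for 24 min. Signal at 3–7.5 min was summed, baselined and normalized to octanal. Six replicates per plate, mean ± SEM.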

“Also recorded” adds a separate entry of the source.

As for `CC(C)=CCC[C@@H](C)CC=O` (racemic) [citronellal], the “Agonist activity at rat OR-I7 compared with octanal, in words” value with rat OR-I7 (rat OR-I7) is recorded as “almost as good a rat OR-I7 agonist as octanal”.

For `CCCCCCCC=O` [Compound 1, octanal], in the assay on rat OR-I7, the “Function at rodent OR-I7 (agonist or antagonist), in words” value (from here on “Function at rodent OR-I7”) is listed as “agonists”. Further, the “Number of rat ORs activated” value in the assay on rat ORs is given as 33–55.

A word on the IC50: it is the concentration at which inhibition is half-maximal. Regarding `O=CCC1CCCCC1` [Compound 2, cyclohexylethanal], the “Function at rodent OR-I7” value in the assay with rat OR-I7 is listed as “antagonists”. The IC50 with rat OR-I7 (rat OR-I7) is 37 µM. Also, at mouse OR-I7 [1] (increasing concentrations co-applied with constant 5 µM octanal), the “Response to octanal with co-applied compound (antagonism), in words” value is reported as “reduced in a dose-dependent manner”. For the same compound, the “Activation of mouse OR-I7 (agonist activity), in words” value at mouse OR-I7 [2] is reported as “not a mouse OR-I7 agonist”.

For the compound `CCCCC=O` [Compound 3, Pentanal], the “Function at rodent OR-I7” value in the assay on rat OR-I7 is given as “weak rat OR-I7 antagonist; also recorded: antagonists”. Besides, the half-inhibitory concentration (IC50) in the assay on rat OR-I7 (rat OR-I7) is 460 µM.

Turning to `CCC1CCC(CC=O)CC1` (stereo not shown) [Compound 4, (4-ethylcyclohexyl)ethanal], the “Function at rodent OR-I7” value in the assay on rat OR-I7 was “agonists”.

With `CCC(C)CC=O` (stereo not shown) [Compound 5], the “Increase in antagonist potency relative to pentanal” value on mouse OR-I7 [1] (from estimated IC50s, 5 µM octanal, Fig. 3) is listed as 5 fold.

In the case of `CCC(CC)(CC)CC=O` [Compound 8], the “Relative antagonist potency within the series, in words” value at mouse OR-I7 [1] (5 µM octanal) was “progressively decreased potency”.

Turning to `CC1(CC=O)CCCCC1` [Compound 10], the “Relative antagonist potency within the series, in words” value on mouse OR-I7 [1] (5 µM octanal) was “unfavorable”.

Turning to `CCC1(CC=O)CCCCC1` [Compound 11], the “Relative antagonist potency within the series, in words” value on mouse OR-I7 [1] (5 µM octanal) is given as “unfavorable”.

On to `O=CCC12CC3CC(CC(C3)C1)C2` [Compound 12], for which, on mouse OR-I7 [1] (from estimated IC50s, 5 µM octanal, Fig. 4), the “Antagonist potency weaker than compound 9” value is 3 fold.

As to `CCCCCCC=O` [heptanal], the “Function at rodent OR-I7” value with rat OR-I7 was “regained their ability to function as agonists”.
